From ChEMBL document CHEMBL3286367, “Synthesis of new class of spirocarbocycle derivatives by multicomponent domino reaction and their evaluation for antimicrobial, anticancer activity and molecular docking studies” (2014) come the findings set out here.

Experiment [1] concerns Micrococcus luteus. The experiment in a line: Antimicrobial activity against Micrococcus luteus MTCC 106 assessed as absence of visible growth after 48 to 72 hrs. The class given is functional.
Experiment [2] has as its system Klebsiella aerogenes. The experiment in a line: Antimicrobial activity against Enterobacter aerogenes MTCC 111 assessed as zone of inhibition at 1 mg/disc after 24 hrs incubation by disc diffusion assay. It counts as functional. In outline:
(§1)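 Inocula grown in Mueller Hinton broth for 24 h at 37 °C and swabbed onto Mueller Hinton agar. Discs carried 1 mg compound each and stood 30 min at room temperature before 24 h incubation at 37 °C. Solvent as negative control. Inhibition zones recorded in mm; experiment done twice.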

The subject of experiment [3] is Salmonella typhimurium. The experiment in a line: Antimicrobial activity against Salmonella typhimurium MTCC 1251 assessed as absence of visible growth after 48 to 72 hrs. To be noted: Salmonella enterica. It counts as functional, Salmonella enterica subsp. enterica serovar Typhimurium.
Experiment [4] deals with Staphylococcus aureus. Kind of experiment: Antimicrobial activity against methicillin-resistant Staphylococcus aureus assessed as absence of visible growth after 48 to 72 hrs. It counts as functional. In outline:
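Broth two-fold serial dilution in 96-well plates, 1000 to 7.81 µg/mL, compound dissolved in DMSO (2%). Inoculum grown in Mueller Hinton broth 24 h at 37°C. Streptomycin positive control. 5 µl of tested broth plated on MHA; MIC is the lowest concentration inhibiting visible growth on agar.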

Experiment [5] relates to Micrococcus luteus. The experiment in a line: Antimicrobial activity against Micrococcus luteus MTCC 106 assessed as zone of inhibition at 1 mg/disc after 24 hrs incubation by disc diffusion assay. It counts as functional. In outline:
as §1
In general terms: A growth-free zone around the sample is the usual read-out of agar diffusion tests.

The subject of another experiment is Malassezia pachydermatis. Kind of experiment: Antifungal activity against Malassezia pachydermatis assessed as zone of inhibition at 1 mg/disc after 48 hrs incubation by disc diffusion assay. It counts as functional. The gist of the method:
(§2)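 Disc diffusion on Mueller Hinton agar with swabbed cultures, 1 mg compound per disc. Discs stood 30 min at room temperature for diffusion, then plates incubated 48 h at 28 °C. Solvent as negative control. Yeast pre-grown in Sabouraud dextrose broth at 28 °C for 48-72 h; filamentous fungal spores came from SDA slants grown 10 days at 28 °C. Zone diameters in mm; run twice.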

The subject of experiment [6] is Staphylococcus epidermidis. Kind of experiment: Antimicrobial activity against Staphylococcus epidermidis MTCC 3615 assessed as absence of visible growth after 24 hrs.
In experiment [7] the test system is Salmonella typhimurium. Kind of experiment: Antimicrobial activity against Salmonella typhimurium MTCC 1251 assessed as zone of inhibition at 1 mg/disc after 24 hrs incubation by disc diffusion assay. The class given is functional, Salmonella enterica subsp. enterica serovar Typhimurium. The gist of the method: as §1
For the next experiment, the system named is Candida albicans. Kind of experiment: Antifungal activity against Candida albicans MTCC 227 assessed as zone of inhibition at 1 mg/disc after 48 hrs incubation by disc diffusion assay. It counts as functional. The gist of the method:
as §2

Experiment [8] deals with Shigella flexneri. Kind of experiment: Antimicrobial activity against Shigella flexneri MTCC 1457 assessed as zone of inhibition at 1 mg/disc after 24 hrs incubation by disc diffusion assay. It counts as functional. In outline:
as §1

Experiment [9] has as its system Staphylococcus aureus. Kind of experiment: Antimicrobial activity against methicillin-resistant Staphylococcus aureus assessed as zone of inhibition at 1 mg/disc after 24 hrs incubation by disc diffusion assay. The class given is functional. In outline: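 Inoculum grown in Mueller Hinton broth 24 h at 37°C, swabbed onto Mueller Hinton agar and dried 10 min. Discs loaded at 1 mg/disc, then 30 min at room temperature for diffusion. Plates incubated 24 h at 37°C. Solvent negative control; streptomycin positive control. Zone of inhibition read in mm; experiment done twice.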

For experiment [10], the system named is Klebsiella pneumoniae. Kind of experiment: Antimicrobial activity against Klebsiella pneumonia MTCC 109 assessed as absence of visible growth after 24 hrs.
Experiment [11] concerns Klebsiella aerogenes. The experiment in a line: Antimicrobial activity against Enterobacter aerogenes MTCC 111 assessed as absence of visible growth after 48 to 72 hrs. The class given is functional.
The subject of experiment [12] is Klebsiella pneumoniae. Kind of experiment: Antimicrobial activity against Klebsiella pneumonia MTCC 109 assessed as zone of inhibition at 1 mg/disc after 24 hrs incubation by disc diffusion assay. It counts as functional. In outline:
as §1

The subject of experiment [13] is Staphylococcus aureus. Kind of experiment: Antimicrobial activity against Staphylococcus aureus MTCC 96 assessed as zone of inhibition at 1 mg/disc after 24 hrs incubation by disc diffusion assay. The class given is functional. The gist of the method: as §1
Experiment [14] has as its system Proteus vulgaris. Kind of experiment: Antimicrobial activity against Proteus vulgaris MTCC 1771 assessed as zone of inhibition at 1 mg/disc after 24 hrs incubation by disc diffusion assay. The class given is functional. The gist of the method: as §1
The subject of experiment [15] is Proteus vulgaris. Kind of experiment: Antimicrobial activity against Proteus vulgaris MTCC 1771 assessed as absence of visible growth after 48 to 72 hrs. The class given is functional.
Experiment [16] relates to Staphylococcus aureus. The experiment in a line: Antimicrobial activity against Staphylococcus aureus MTCC 96 assessed as absence of visible growth after 48 to 72 hrs. It counts as functional.
In experiment [17] the test system is Staphylococcus epidermidis. The experiment in a line: Antimicrobial activity against Staphylococcus epidermidis MTCC 3615 assessed as zone of inhibition at 1 mg/disc after 24 hrs incubation by disc diffusion assay. It counts as functional. The gist of the method: as §1
In experiment [18] the test system is Shigella flexneri. The experiment in a line: Antimicrobial activity against Shigella flexneri MTCC 1457 assessed as absence of visible growth after 24 hrs.
The subject of experiment [19] is Staphylococcus epidermidis. The experiment in a line: Antimicrobial activity against Staphylococcus epidermidis MTCC 3615 assessed as absence of visible growth after 48 to 72 hrs. The class given is functional.

Converted amounts (≈) assume the structure as drawn. The source made the active and inactive calls.

By MIC is commonly meant the smallest concentration in the dilution series that meets the test's criterion for growth inhibition.

In the case of `N#CC1=C(N)[C@]2(C(=O)Nc3ccccc32)[C@@H](c2ccccc2F)[C@@H]2CCCC=C12` (mixture of isomers), the MIC in the experiment with Micrococcus luteus [1] was determined as 250 µg/mL; with Salmonella typhimurium [3], 250 µg/mL; in the experiment with Staphylococcus aureus [4] it was 250 µg/mL; in experiment [6], 250 µg/mL; with Klebsiella pneumoniae [10] it was 500 µg/mL; in the experiment on Klebsiella aerogenes [11] it was 250 µg/mL. Also, the MIC with Proteus vulgaris [15] came to 1000 µg/mL; in the experiment on Staphylococcus aureus [16], 125 µg/mL; in the experiment on Shigella flexneri [18], 1000 µg/mL. Further, the “inhibition zone (IZ)” value in the experiment with Klebsiella aerogenes [2] is listed as 14 mm; in the experiment on Micrococcus luteus [5], 10 mm; in the experiment with Salmonella typhimurium [7], 11 mm; in the experiment with Candida albicans, 10 mm; in the experiment on Shigella flexneri [8] it was 9 mm; in the experiment with Staphylococcus aureus [9] it was 12 mm. In addition, the “inhibition zone (IZ)” value is listed as 10 mm in the experiment with Klebsiella pneumoniae [12], 17 mm with Staphylococcus aureus [13], 8 mm in the experiment on Proteus vulgaris [14] and 13 mm in experiment [17]. Also, in the experiment with Malassezia pachydermatis, the inhibition entry is “inactive”.
As for `Cc1ccc([C@H]2[C@@H]3CCCCC=C3C(C#N)=C(N)[C@]23C(=O)Nc2ccccc23)cc1`, the MIC in the experiment on Micrococcus luteus [1] came to 250 µg/mL (≈ 632 µM); in the experiment on Salmonella typhimurium [3], 125 µg/mL (≈ 316 µM); in the experiment with Staphylococcus aureus [4] it was 250 µg/mL (≈ 632 µM); in [6] it was 250 µg/mL (≈ 632 µM); in the experiment on Klebsiella pneumoniae [10], 250 µg/mL (≈ 632 µM); in the experiment on Klebsiella aerogenes [11], 250 µg/mL (≈ 632 µM). The MIC in the experiment with Proteus vulgaris [15], with Staphylococcus aureus [16] and in the experiment with Shigella flexneri [18] was 250 µg/mL (≈ 632 µM) in each case. Further, the “inhibition zone (IZ)” value in the experiment with Klebsiella aerogenes [2] stood at 12 mm; with Micrococcus luteus [5], 13 mm; in the experiment on Malassezia pachydermatis, 8 mm; in the experiment with Salmonella typhimurium [7], 16 mm; with Candida albicans, 9 mm; in the experiment on Shigella flexneri [8], 11 mm. For the same molecule, the “inhibition zone (IZ)” value in the experiment with Staphylococcus aureus [9] is reported as 15 mm; with Klebsiella pneumoniae [12], 12 mm; with Staphylococcus aureus [13], 13 mm; in the experiment with Proteus vulgaris [14] it was 12 mm; in [17] it was 14 mm.
Turning to `N#CC1=C(N)[C@]2(C(=O)Nc3ccccc32)[C@@H](c2ccc(Br)cc2)[C@@H]2CCCC=C12`, the MIC in the experiment with Micrococcus luteus [1] worked out at 1000 µg/mL (≈ 2240 µM); in [19] it was 500 µg/mL (≈ 1120 µM); in the experiment with Salmonella typhimurium [3], 250 µg/mL (≈ 560 µM); in the experiment on Staphylococcus aureus [4], 250 µg/mL (≈ 560 µM); with Klebsiella pneumoniae [10], 500 µg/mL (≈ 1120 µM); with Klebsiella aerogenes [11], 250 µg/mL (≈ 560 µM). Moreover, the MIC amounted to 1000 µg/mL (≈ 2240 µM) with Proteus vulgaris [15], 250 µg/mL (≈ 560 µM) with Staphylococcus aureus [16] and 1000 µg/mL (≈ 2240 µM) in the experiment with Shigella flexneri [18]. Further, the “inhibition zone (IZ)” value with Klebsiella aerogenes [2] is given as 15 mm; in the experiment on Micrococcus luteus [5], 8 mm; with Malassezia pachydermatis it was 10 mm; with Salmonella typhimurium [7], 11 mm; in the experiment on Candida albicans it was 10 mm; in the experiment with Shigella flexneri [8] it was 8 mm. In addition, the “inhibition zone (IZ)” value worked out at 12 mm in the experiment on Staphylococcus aureus [9]; 10 mm with Klebsiella pneumoniae [12]; 12 mm with Staphylococcus aureus [13]; 9 mm in the experiment on Proteus vulgaris [14]; 10 mm in experiment [17].
With `Cc1ccc([C@H]2[C@@H]3CCCC=C3C(C#N)=C(N)[C@]23C(=O)Nc2ccccc23)cc1`, the MIC in the experiment on Micrococcus luteus [1] was determined as 1000 µg/mL (≈ 2620 µM); in the experiment with Salmonella typhimurium [3], 1000 µg/mL (≈ 2620 µM); in the experiment with Staphylococcus aureus [4] it was 1000 µg/mL (≈ 2620 µM); in experiment [6], 250 µg/mL (≈ 655 µM); in the experiment on Klebsiella pneumoniae [10], 500 µg/mL (≈ 1310 µM); in the experiment on Klebsiella aerogenes [11], 250 µg/mL (≈ 655 µM). For the same molecule, the MIC in the experiment on Proteus vulgaris [15] is 250 µg/mL (≈ 655 µM); in the experiment with Staphylococcus aureus [16], 250 µg/mL (≈ 655 µM); in the experiment with Shigella flexneri [18] it was 1000 µg/mL (≈ 2620 µM). The “inhibition zone (IZ)” value in the experiment on Klebsiella aerogenes [2] came out at 13 mm; with Micrococcus luteus [5], 8 mm; with Malassezia pachydermatis it was 10 mm; with Salmonella typhimurium [7], 9 mm; in the experiment on Candida albicans, 8 mm; in the experiment on Shigella flexneri [8], 9 mm. The “inhibition zone (IZ)” value with Staphylococcus aureus [9] is given as 9 mm; in the experiment with Klebsiella pneumoniae [12], 10 mm; in the experiment with Staphylococcus aureus [13], 11 mm; with Proteus vulgaris [14], 12 mm; in [17], 12 mm.
